Laboratory results from ChEMBL document CHEMBL4513216, “Probing the Open Global Health Chemical Diversity Library for Multistage-Active Starting Points for Next-Generation Antimalarials” (ACS Infect Dis, 2020).

Assay: Toxicity liver stage against HepG2, at 10uM
Format: cell-based
Set-up: test concentration 10 uM, cell line HepG2-A16-CD81EGFP
Conditions: human, HepG2-A16-CD81EGFP cells; read-out: INHIBITION
Outline: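 Uninfected HepG2-A16-CD81EGFP cells, 3 × 10^3 per well, 1536-well, plated on prespotted compound at 10 μM final, parasite-free screening media added to match infected plates; puromycin 10 μM positive, DMSO 0.5% negative; run in parallel with 48 h PbLuc assay at 37 °C, 5% CO2; viability by CellTiter-Glo luminescence, normalized to controls.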

Structure (SMILES) | cytotoxicity at 10 µM [%]
Cc1cc(=O)[nH]c(=O)n1Cc1ccccc1 | -42.6
Cc1ccc(-c2nnc([C@H]3CCN(C4CCC4)C3)o2)cc1 | 8.81
Cn1cncc1-c1nnc([C@H]2CCN(C3CCOCC3)C2)o1 | -3.46
CCN(CC)CCNc1c(-c2ccccc2)c(=O)c1=O | -0.686
CNC(=O)c1cn(C(C)(C)C)c2ncccc12 | -7.85
CN(C)CCNC(=O)Cn1cnc2cc(NC(=O)C3CC3)ccc21 | -14.3
COC(CNC(=O)c1cc(C)on1)c1ccccc1C (configuration not stated) | -17.8
COCc1ncn2c1CN(C(=O)c1ccco1)CC2 | 9.32
Cn1ncc2c1C(COCC1CC1)CN(Cc1ccsc1)C2 (configuration not stated) | -1.11
CC(=O)N1CC(=O)N(c2cnn(C)c2)CC12CCN(Cc1nccs1)C2 (configuration not stated) | 6.03
CCn1cc(S(=O)(=O)N2CCC(C)CC2)c(C)n1 | 8.44
NC(=O)c1ccn(COc2ccccc2Cl)n1 | 2.96
O=C(c1ccc(COc2ccccc2Cl)o1)N1N=CCC1(O)C(F)(F)F (configuration not stated) | 14.5
Cc1nc(C)c(CC(=O)N2CCC(c3ccn4nccc4n3)CC2)s1 | -0.743
O=C(NC[C@]1(O)CCN(Cc2ccccc2F)C[C@H]1O)c1c[nH]cn1 | 4.41
Cc1nccn1[C@@H]1CC[C@@H](NC(=O)CCCn2cccn2)[C@H]1O | -6.28
CN(C)C(=O)c1cncnc1-c1ccc(CNC(=O)C2CCCO2)cc1 (configuration not stated) | 5.55
CCC1CCCCN1C(=O)Cn1nc(-c2ccc(C)o2)cc(N)c1=O (configuration not stated) | 3.27
Cc1nnc(N2CCOC(C)(C(=O)NC3CCCC3)C2)c2ccccc12 (configuration not stated) | 7.92
NCCCC(=O)NCC1(O)CCCN(c2ccnc3cccnc23)C1 (configuration not stated) | 3.71
CCc1nccn1-c1cncc(C2CCCN2CC(=O)N2CCCC2)n1 (configuration not stated) | 0.193
CC(CN1CCCC1=O)NC(=O)Nc1cccnc1-n1cccn1 (configuration not stated) | -170
O=C(NCCSC1CCCC1)c1cnccn1 | -0.95

Structure (SMILES) | cytotoxicity at 10 µM [%]
CC1COCCN1C(=O)c1ccc(=O)n(CCOc2ccccc2)n1 (configuration not stated) | -13.5
CN1CCC(Nc2cc(Cl)ccc2OCC(F)(F)F)C1=O (configuration not stated) | -2.71
COc1ncccc1N(C)C(=O)Cn1cc(-c2ccccc2)nn1 | -1.11
CSc1ccc(NCC(=O)NC(=O)NCC(F)(F)F)cc1F | -7.91
CCC(NS(=O)(=O)N1CCOCC1)c1ccccc1OC (configuration not stated) | -45.1
CC(C)COC(=O)N1CCCN(C(C)c2nnc(CC(C)C)o2)CC1 (configuration not stated) | 8.69
CN(C)c1cc(CNC(=O)CC2CCCCC2)ccn1 | 9.24
Cc1ccccc1CCCN1C(=O)CC2(CCSC2)C1=O (configuration not stated) | -3.45
Cc1ccc(CNCc2nccn2C)c(OCC2CC2)c1 | -4.52
CCC1CCC(CNC(=O)c2c[nH]c(=O)c(Cl)c2)CC1 (configuration not stated) | -8.46
CC(c1ncc(C(C)(C)C)o1)N1CCN(Cc2ccco2)CC1 (configuration not stated) | 5.3
COc1ccc(OCC(=O)NS(=O)(=O)c2cc(C)ccc2C)cc1 | 7.19
COc1cccc(CN(C)Cc2ccccc2C#N)c1OC | -5.92
CS(=O)(=O)NCCC1CCCCN1C(=O)NCc1ccccn1 (configuration not stated) | -0.871
CC(C)Oc1cccc(C(O)CNC(=O)Nc2cccs2)c1 (configuration not stated) | 2.19
OC1CCN(c2ccccc2NCc2nc(-c3ccoc3)no2)CC1 | 14.5
COc1ccc2c(c1)C(=O)N(C)C1(CCN(CC3CC3)CC1)N2 | 6.4
FC(F)(F)c1cccnc1N1CCC(OC2CCOCC2)CC1 | -8.44
CS(=O)(=O)CCNCc1ccc(OCc2ccccn2)cc1 | -128
NC(=O)CN(Cc1ccc(Br)cc1)C(=O)c1cnccn1 | 8.48
COc1cc(C)c(CNC(C)c2csc(C)n2)cc1OC (configuration not stated) | 5.06
COCCCS(=O)(=O)N(Cc1cccc(C)c1)Cc1ccccn1 | 2.47
CC1CN(C)c2ccccc2CN1C(=O)NCc1ccon1 (configuration not stated) | 7.36

Structure (SMILES) | cytotoxicity at 10 µM [%]
COc1ccc(C(C)Nc2ncc(C(N)=O)cc2Cl)c(OC)c1 (configuration not stated) | 19.1
CCn1nc(-c2ccccc2F)ccc1=O | 12.9
CCN(C(=O)c1nc2c(s1)CCCN2S(C)(=O)=O)C(C)C | 3.99
CC(C)N(C)Cc1ncn2c1CN(C(=O)C1CCCO1)CCC2 (configuration not stated) | -103
COCCN1C(=O)[C@]2(CC[C@@H]3CN(S(=O)(=O)CC(C)C)C[C@@H]32)N=C1C | -69.3
Cc1ncncc1-c1ccnc(N(C)C)n1 | -8.3
CC(C)Nc1nc2c(s1)C(=O)CN(CC1CC1)C2 | -10.1
Cc1nnc(SCCNc2cc(C3CC3)ncn2)s1 | -6.67
C[C@@H]1CN(c2ccc(Cl)cn2)C[C@]1(C)O | 4.38
COc1ccc2c(c1)OCC(CNC(=O)c1ccc3[nH]nnc3c1)C2 (configuration not stated) | -7.72
CCCn1c(C)c(CC(=O)N(C)CC(=O)OC)c2c1CC(C)(C)CC2=O | -0.839
CN(C)C(C(=O)NCC1(O)CCCCC1)c1cccc(F)c1 (configuration not stated) | -2.07
Cc1cnc(CNCc2cn(CCN3CCSCC3)nc2C)cn1 | -0.629
c1ccc(-c2n[nH]c(CCNc3nnc(C4CCC4)o3)n2)cc1 | 0.677
COc1cccc(N2CCN(CC[C@H](O)c3ccccc3)CC2=O)c1 | 3.61
CC(C)n1ccnc1C1CCN(C(=O)N2CCCC2)CC1 | 0.386
O=C(O)C1(n2ccc(-c3ccco3)n2)CCN(Cc2ccccn2)CC1 | -137
CCn1cnc(NC(=O)NCC2CCS(=O)(=O)CC2)n1 | 5.08
Cc1cccc(-n2cc(CN3CCN(C)[C@@H]4CS(=O)(=O)C[C@@H]43)cn2)c1 | 2.25
Cc1cc(CN2CCCC2)cc(Oc2ccc3c(c2)CC(CN)O3)c1 (configuration not stated) | 0.298
CC(C)Cc1cc(C(=O)NCC2CCN(c3ccccc3F)C2)on1 (configuration not stated) | 0.075
CN1C(=O)C(c2ccccc2)CC12CCN(CCN1CCCC1=O)CC2 (configuration not stated) | -14.6
O=C1N(Cc2ccc(F)c(F)c2)CCCC1(O)CNCc1ccccn1 (configuration not stated) | -2.63

Structure (SMILES) | cytotoxicity at 10 µM [%]
Cc1cc(NC(=O)CN2CCCC2Cn2nc(C)nc2C)on1 (configuration not stated) | -3.31
CCc1nc(C(=O)N2CCN(CC)CC2)nn1-c1ccccc1Cl | 2.79
Cc1nc(C(=O)N2CCCCC2)nn1-c1ccccc1Cl | -6.46
COc1ccnc(N2CCN(C(=O)N3CCOCC3)CC2)n1 | -1.64
Cc1noc(C)c1C(=O)N1CCCN(Cc2nccn2C(C)C)CC1 | -3.92
Cc1ccsc1C(=O)NCc1ccnc(N2CCN(C)CC2)c1 | -8.6
CC(C(=O)N1CCN(Cc2ccc3c(c2)OCO3)CC1)n1ccnc1 (configuration not stated) | -9.57
Cc1cccc(C(=O)N2CCCC(c3noc(C)n3)C2)n1 (configuration not stated) | -19.9
CCc1c(C(=O)NCC2CCS(=O)(=O)C2)cnn1-c1ccccc1 (configuration not stated) | -8.22
CC(C)c1nnc2n1CCN(CCS(=O)(=O)c1ccccc1)C2 | -8.22
CC(C)c1nnc2n1CCN(C(=O)c1ccc(N(C)C)nn1)C2 | -9.86
c1ccc(Cn2ccnc2CNCC2CCCN2c2cccnn2)cc1 (configuration not stated) | -9.86
Cc1ccccc1CNC(=O)N1CCC(n2cncn2)CC1 | 2.54
Cc1nc(C)n(CC2CCCN(CCOc3ccc(F)cc3)C2)n1 (configuration not stated) | -3.33
c1csc(-c2nc(CN3CCOC(Cn4cccn4)C3)cs2)c1 (configuration not stated) | -8.25
Cc1cc(C)n(CC2CCCN2CC(=O)N(C)Cc2ccco2)n1 (configuration not stated) | -12.2
CCOc1cc(F)ccc1NC(=O)N(C)Cc1cnn(C)c1 | -17
CCCc1ccc(S(=O)(=O)NC(=O)CCC2CCCO2)cc1 (configuration not stated) | -25.7
COc1ccc(CC(=O)Nc2cccnc2N2CCCC2)cc1OC | -22.6
Cc1cnn(CC2CN(Cc3nc(C)no3)CCO2)c1 (configuration not stated) | -18.5
COCCOc1ccc(NC(=O)N2CCCC2c2ccsc2)cn1 (configuration not stated) | -8.33
COC(=O)C(NC(=O)C(C)C)c1cc(F)ccc1F (configuration not stated) | -4.53
CS(=O)(=O)Cc1cccc(C(=O)N2CCCC(n3cccn3)C2)c1 (configuration not stated) | 5.05

Structure (SMILES) | cytotoxicity at 10 µM [%]
CC(=O)NC1CCCN(C(=O)NCc2cccnc2-n2cccn2)C1 (configuration not stated) | 5.56
O=C(c1ccccc1N1CCOCC1)N1CCCC(n2cccn2)C1 (configuration not stated) | -7.32
O=C(CN1CCc2c(ncn2C2CC2)C1)NC1CC1 | 1.01
COc1c(CNCC(O)c2cccc(F)c2)c(C(C)C)nn1C (configuration not stated) | 2.31
CN(Cc1nnc(-c2ccco2)o1)CC1CCCN1c1cccnn1 (configuration not stated) | 5.68
CCn1ncc(CN2CCCC(n3c(=O)oc4ccccc43)C2)c1C (configuration not stated) | 1.83
Cc1cc(C)nc(N2CC=C[C@@H]2C(=O)NCc2ccc3c(c2)OCO3)n1 | -8.49
CN(C)C[C@H]1OC[C@@H]2CCN(C(=O)c3cccn3C)C[C@@H]21 | -2.29
Cc1ccsc1C(=O)N1CCC2(CC1)C(=O)N(C)CCN2CC1CC1 | -110
c1coc(CN2CCCn3c(nnc3Cn3cccn3)C2)c1 | -0.945
CCS(=O)(=O)NC[C@]12COC[C@H]1CN(Cc1ccccn1)C2 | -72.5
COCC1c2nnn(CC3CC3)c2CCN1Cc1ccncc1 (configuration not stated) | 3.37
Cc1occc1C(=O)N1CCc2c(CNc3ncccn3)cncc2C1 | -83.1
Cc1cc(C(=O)N2C[C@@H]3CC[C@H]2CN(Cc2ccccn2)C3)nc(N)n1 | -0.0925
NC1CC(C(F)(F)F)=NC=C1c1ccccc1 (configuration not stated) | -9.16
COc1ccc(CN2C[C@H]3CC[C@@H](C2)N(S(=O)(=O)C2CC2)C3)cc1 | -1.12
O=C(c1ccccn1)N1C[C@H]2CC[C@@H](C1)N(C(=O)Cc1cccs1)C2 | -1.13
NC(=O)NCC(=O)N1C[C@@H]2CC[C@H]1CN(Cc1ccccc1)C2 | -13.4
Cc1cc(C(=O)N2C[C@@H]3CC[C@H]2CN(Cc2ccccn2)C3)nc(C)n1 | 2.36
O=C1CCCC2=Nc3nonc3NC(c3cccc(F)c3F)C12 (configuration not stated) | 0.285
